# Compound activity from PubChem BioAssay.
# TRPC6 act = activators of mouse TRPC6 channel; Q61143; HEK293-TRPC6 membrane potential dye fluorescence; hits give high values; B-score at 10 µM; 310,000 tested, 0.13% active; AID 2550;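 active = B-score of the integrated fluorescence ratio above library mean plus 3 SD, and starting fluorescence ratio within library mean plus 5 SD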;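 note: higher score means more depolarization so channel activation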
# Target sequence (Q61143 whole entry, looked up): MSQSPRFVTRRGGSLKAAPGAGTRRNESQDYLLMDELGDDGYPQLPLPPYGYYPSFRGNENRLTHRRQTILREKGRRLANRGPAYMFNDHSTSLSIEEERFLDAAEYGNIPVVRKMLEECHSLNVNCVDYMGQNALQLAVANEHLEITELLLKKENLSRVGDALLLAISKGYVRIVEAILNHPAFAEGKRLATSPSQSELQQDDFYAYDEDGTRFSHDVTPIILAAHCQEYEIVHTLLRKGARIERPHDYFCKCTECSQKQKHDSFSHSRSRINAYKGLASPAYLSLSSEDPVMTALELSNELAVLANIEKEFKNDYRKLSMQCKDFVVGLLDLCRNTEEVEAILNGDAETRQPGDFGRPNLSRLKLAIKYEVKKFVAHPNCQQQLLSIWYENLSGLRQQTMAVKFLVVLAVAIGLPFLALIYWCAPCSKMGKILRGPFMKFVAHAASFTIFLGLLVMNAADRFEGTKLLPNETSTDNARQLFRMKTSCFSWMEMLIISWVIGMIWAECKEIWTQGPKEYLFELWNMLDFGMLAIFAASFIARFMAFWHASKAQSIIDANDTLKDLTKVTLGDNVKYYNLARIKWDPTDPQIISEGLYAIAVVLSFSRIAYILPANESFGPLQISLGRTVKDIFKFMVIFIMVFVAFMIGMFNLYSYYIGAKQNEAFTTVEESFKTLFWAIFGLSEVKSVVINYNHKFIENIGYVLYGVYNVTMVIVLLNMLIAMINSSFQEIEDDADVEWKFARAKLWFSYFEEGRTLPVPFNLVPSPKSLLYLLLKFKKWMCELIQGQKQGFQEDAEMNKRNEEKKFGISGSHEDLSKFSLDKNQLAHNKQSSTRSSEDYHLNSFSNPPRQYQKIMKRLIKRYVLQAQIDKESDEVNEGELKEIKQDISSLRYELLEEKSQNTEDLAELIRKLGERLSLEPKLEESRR
# TRPC6 inh = inhibitors of mouse TRPC6 channel | HEK293-TRPC6, membrane potential dye, ACh-evoked depolarization; hits give low values | Q61143 | B-score at 10 µM | 310,000 tested, 1.1% active;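 active = B-score under library mean minus 3 SD, initial fluorescence not abnormally high, positive integrated signal ratio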;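 note: B-score derived from integrated fluorescence ratio over the kinetic read; more negative B-score means stronger inhibition of depolarization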
# TRPC4 PAM = allosterically enhances the mouse TRPC4 cation channel; HEK293 TRPC4beta/mu-opioid, DAMGO EC20, Fluo-4 Ca2+ flux; hits give high values; B-score at 10 µM; 310,000 tested, 0.42% active; AID 2227;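 active = B-score of calcium response area above 5 SD of library B-scores, with initial fluorescence ratio within 5 SD of library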;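 note: B-score of integrated fluorescence ratio over time as area under calcium response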
# TRPC4 block = inhibitors of mouse TRPC4 channel; HEK293 TRPC4beta/mu-opioid, DAMGO-evoked Fluo4 calcium flux; hits give low values; B-score at 10 µM; 300,000 tested, 0.39% active; Q9QUQ5;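 active = B-score over 3 SD under the library average, no early fluorescence shift, positive overall ratio signal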
#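 Assay system: HEK293 cells with stable TRPC4beta plus mu-opioid receptor expression; Probe or stimulus: DAMGO in two steps, submaximal then maximal; Dosing: single-point compound dosing; Measured by: Fluo4 calcium-dye fluorescence, kinetic read; Read-out basis: B score from integrated Fluo4 fluorescence ratio.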
# TRPC4 act = activators of mouse TRPC4 channel; HEK293 TRPC4beta/mu-opioid, Fluo4 calcium fluorescence; hits give high values; B-score at 10 µM; Q9QUQ5; 310,000 tested, 0.49% active; AID 2237;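 active = B-score above 5 SD of library B-scores, and initial fluorescence ratio not above library mean plus 5 SD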;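 note: positive B-score marks a calcium rise read as TRPC4 activation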
#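 Assay system – TRPC4beta and mu-opioid receptor HEK293 stable cells · Measured by – Fluo4 fluorescence, kinetic · Schedule – dye loading 45 min room temperature, 110 s kinetic read · Read-out – B-scored integrated calcium fluorescence ratio · Controls – buffer and maximal DAMGO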
# HEK293 MPD ctr = parental HEK293 nonspecific activity of TRPC6 modulators; shares compounds with TRPC6 inh; membrane potential dye fluorescence; membrane potential signal change, % at 10 µM; 2,400 tested, 51% active; AID 488924;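 active = membrane potential signal moves up or down beyond 5 SD from buffer-only wells, on both duplicate plates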
# HEK293 MPD ctr 2 = second check of TRPC6 modulator effects in parental HEK293 cells; shares compounds with TRPC6 inh; membrane potential dye fluorescence; after compound, maximal acetylcholine stimulation; inhibition, % at 10 µM; 2,400 tested, 14% active;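 active = membrane potential signal drops by more than 5 SD from the mean control signal, in both duplicate plates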;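 note: plate controls were acetylcholine ECmax control wells for no effect and buffer only wells for full effect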
# TRPC4 ctr mod = tests whether TRPC6 modulators also affect mouse TRPC4; shares compounds with TRPC6 inh; HEK293 TRPC4/mu-opioid, membrane potential fluorescence; percent change from control (negative = decrease, positive = increase), % at 10 µM; 2,400 tested, 69% active;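 active = membrane potential signal moved up or down beyond 5 SD of buffer control wells, in both duplicate plates, actives on both sides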;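 note: plate controls were assay buffer wells for no effect and DAMGO maximal-effect wells for full effect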
# TRPC4/MOR inh 2 = second check of whether TRPC6 modulators also affect mouse TRPC4; inhibition, % at 10 µM; shares compounds with TRPC6 inh; 2,400 tested, 55% active; HEK293 TRPC4/mu-opioid, membrane potential dye fluorescence; stimulated with maximal-effect DAMGO;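 active = drop in membrane potential signal beyond 5 SD of the control wells in both duplicate plates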;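 note: TRPC4 counter screen for TRPC6 hits run under conditions tuned for TRPC6 not TRPC4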
# TRPC6 inh conf = mouse TRPC6 inhibitor confirmation. inhibition, % at 10 µM. 3,300 tested, 43% active. HEK293-TRPC6, membrane potential dye, ACh-evoked depolarization. shares compounds with TRPC6 inh;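 active = fluorescence ratio falls more than 5 SD below the full-stimulation control mean, in both duplicate runs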;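 note: integrated fluorescence ratio of peak minus minimum over baseline after agonist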
# TRPC6 act confirm = mouse TRPC6 activator confirmation | shares compounds with TRPC6 inh | HEK293-TRPC6 membrane potential dye fluorescence, FDSS | 2,800 tested, 11% active | activation, % at 10 µM | AID 488961;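 active = ratio signal rise beyond 5 SD above unstimulated control wells' mean, seen in both duplicate runs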;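 note: plate controls were buffer EC0 wells for no effect and acetylcholine ECmax response for full effect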
# Active calls of the source: *; i = inactive; x = not tested or not shown; + = active, no number. A selection: hits, their analogues and other compounds. The true share with any hit is near 2.3%.
SMILES,TRPC6 act,TRPC6 inh,TRPC4 PAM,TRPC4 block,TRPC4 act,HEK293 MPD ctr,HEK293 MPD ctr 2,TRPC4 ctr mod,TRPC4/MOR inh 2,TRPC6 inh conf,TRPC6 act confirm
CCCCOc1c(Cl)cc(CNC(C)(C)CO)cc1OCC,i,i,i,i,i,x,x,x,x,x,x
CN(C)c1nc(F)c(F)c(S(=O)(=O)c2ccccc2)c1F,i,-5.26*,i,i,i,i,i,i,i,i,i
S=c1[nH]nc(-c2ccccc2Cl)n1/N=C/C=C/c1ccco1,i,-5.98*,i,i,i,i,i,i,i,44.0%*,i
Cc1ccccc1C(OCCN(C)C)c1ccccc1 (stereo unspecified),i,-5.01*,i,i,i,193.0%*,i,32.5%*,i,57.5%*,x
COc1ccc(-n2c(SCC(=O)O)nc3sc4c(c3c2=O)CCCC4)cc1,i,i,i,i,i,x,x,x,x,x,x
Cc1cc(C)c(OCCCCCn2ccnc2)c(C)c1,i,i,i,i,i,x,x,x,x,x,x
Cc1ccc2nc(NCc3ccccc3)c(C=NCc3ccccc3)c(=O)n2c1,i,i,i,i,i,x,x,x,x,x,x
COc1ccccc1CC(=O)NC1CCCCCC1,i,i,i,i,i,x,x,x,x,x,x
Cc1ccc(NC(=O)NCc2ccccn2)cc1Cl,i,i,i,i,i,x,x,x,x,x,x
CC(C)(C)N=C1NN=C(c2ccc(Cl)cc2)CS1,i,i,i,i,i,x,x,x,x,x,x
OCCN(CC#CC(O)(c1ccccc1)c1cccc(F)c1)CCO (stereo unspecified),i,i,i,i,i,x,x,x,x,x,x
CCN(CC)c1ccc(C2NCC(c3ccc([N+](=O)[O-])cc3)O2)cc1 (stereo unspecified),i,i,i,i,i,x,x,x,x,x,x
Cc1cc(N2CCN(C)CC2)n2nc(-c3ccc(Cl)cc3)nc2n1,i,-6.94*,i,i,i,-310.0%*,96.5%*,-28.0%*,53.0%*,65.5%*,i
O=C(CNC1CCCC1)Nc1ccc(N2CCCCCC2)cc1,i,-5.35*,i,i,i,i,i,-13.0%*,65.5%*,66.0%*,i
CCCn1c(=N)c(C#N)cc2c(=O)n3cccc(C)c3nc21,i,i,i,i,i,x,x,x,x,x,x
Cc1cc(=O)oc2c(C)c(OCC(=O)NCCCN3CCCC3=O)ccc12,i,-5.15*,i,i,i,-192.0%*,i,-27.5%*,i,i,i
CN(/C(=N/S(=O)(=O)c1ccccc1)c1ccccc1)S(=O)(=O)c1ccccc1,i,-6.46*,i,i,i,i,i,10.5%*,i,i,i
Cc1cccn2c(=O)c3cc(C(=O)NCCc4ccccc4)c(=N)n(CCCn4ccnc4)c3nc12,i,-6.23*,i,i,i,i,100.5%*,i,i,i,i
Cc1c(Br)c([N+](=O)[O-])nn1CC(=O)Nc1ccc(C(C)C)cc1,i,i,i,i,i,x,x,x,x,x,x
